Common to all, as to type: functional
For assay [1], the system named is Staphylococcus aureus. The experiment in a line: Antimicrobial activity against Staphylococcus aureus 1651 harboring G2576U mutation in peptidyl transferase centre by broth microdilution method. In a few lines: (§1)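 MIC by CLSI broth microdilution for aerobically growing bacteria, in Mueller-Hinton II broth. Test organisms were recent clinical isolates from diverse geographic centers plus laboratory-derived oxazolidinone-resistant mutants. QC strains S. aureus ATCC 29213 and E. faecalis ATCC 29212 were included in each assay set to confirm proper assay performance.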

In assay [2] the test system is Staphylococcus aureus. As to the kind of experiment: Antimicrobial activity against linezolid-resistant Staphylococcus aureus 1652 harboring U2500A mutation in peptidyl transferase centre by broth microdilution method. In a few lines: as §1
In general terms: Dilution methods test growth across graded concentrations, often in twofold steps.

In assay [3] the test system is Staphylococcus aureus. The experiment in a line: Antimicrobial activity against linezolid-resistant methicillin-resistant Staphylococcus aureus NRS127 by broth microdilution method. A digest of the protocol: as §1
For assay [4], the system named is Staphylococcus aureus. The experiment in a line: Antimicrobial activity against linezolid-resistant methicillin-resistant Staphylococcus aureus NRS119 harboring G2576U mutation in peptidyl transferase centre by broth microdilution method. In a few lines:
as §1

Assay [5] relates to Staphylococcus aureus. The experiment in a line: Antimicrobial activity against linezolid-resistant methicillin-resistant Staphylococcus aureus NRS120 harboring G2576U mutation in peptidyl transferase centre by broth microdilution method.
The test system of assay [6] is Staphylococcus aureus. The experiment in a line: Antimicrobial activity against linezolid-resistant methicillin-resistant Staphylococcus aureus NRS121 harboring G2576U mutation in peptidyl transferase centre by broth microdilution method. A digest of the protocol: as §1
The test system of assay [7] is Staphylococcus aureus. As to the kind of experiment: Antimicrobial activity against linezolid-resistant methicillin-resistant Staphylococcus aureus NRS271 harboring G2576U mutation in peptidyl transferase centre by broth microdilution method. In a few lines: as §1
The subject of assay [8] is Staphylococcus aureus. As to the kind of experiment: Antimicrobial activity against linezolid-resistant Staphylococcus aureus CM/05 3067 harboring chromosomal cfr gene by broth microdilution method. A digest of the protocol: as §1
Assay [9] relates to Staphylococcus aureus. The experiment in a line: Antimicrobial activity against linezolid-resistant Staphylococcus aureus 004-737X harboring plasmid borne cfr gene by broth microdilution method. In a few lines:
as §1

The test system of assay [10] is Staphylococcus aureus. The experiment in a line: Antimicrobial activity against linezolid-resistant Staphylococcus aureus 131-6952X harboring plasmid borne cfr gene by broth microdilution method. A digest of the protocol:
as §1

In assay [11] the test system is Staphylococcus aureus. As to the kind of experiment: Antimicrobial activity against linezolid-resistant Staphylococcus aureus 425 harboring G2447U in peptidyl transferase centre by broth microdilution method. A digest of the protocol: as §1
For assay [12], the system named is Staphylococcus aureus. As to the kind of experiment: Antimicrobial activity against linezolid-resistant Staphylococcus aureus 480 harboring G2447U in peptidyl transferase centre by broth microdilution method. In a few lines: as §1
Assay [13] relates to Enterococcus faecalis. The experiment in a line: Antimicrobial activity against linezolid-resistant Enterococcus faecalis 413 harboring G2576U mutation in peptidyl transferase centre by broth microdilution method. In a few lines:
as §1

Assay [14] has as its system Enterococcus faecalis. The experiment in a line: Antimicrobial activity against linezolid-resistant Enterococcus faecalis 414 harboring G2576U mutation in peptidyl transferase centre by broth microdilution method. In a few lines:
as §1

Assay [15] has as its system Enterococcus faecium. As to the kind of experiment: Antimicrobial activity against linezolid-resistant Enterococcus faecium 854 harboring G2576U mutation in peptidyl transferase centre by broth microdilution method. A digest of the protocol: as §1
Assay [16] relates to Staphylococcus aureus. As to the kind of experiment: Antimicrobial activity against linezolid-resistant Staphylococcus aureus by broth microdilution method. In a few lines: as §1
In assay [17] the test system is Staphylococcus epidermidis. As to the kind of experiment: Antimicrobial activity against linezolid-resistant Staphylococcus epidermidis by broth microdilution method. A digest of the protocol:
as §1

The test system of assay [18] is Enterococcus faecalis. As to the kind of experiment: Antimicrobial activity against linezolid-resistant Enterococcus faecalis by broth microdilution method. A digest of the protocol: as §1
Assay [19] has as its system Enterococcus faecium. As to the kind of experiment: Antimicrobial activity against linezolid-resistant Enterococcus faecium by broth microdilution method. A digest of the protocol: as §1
The test system of the next assay is Staphylococcus hominis. The experiment in a line: Antimicrobial activity against linezolid-resistant Staphylococcus hominis by broth microdilution method. A digest of the protocol:
as §1

The test system of a further assay is Mammaliicoccus sciuri. The experiment in a line: Antimicrobial activity against linezolid-resistant Staphylococcus sciuri by broth microdilution method. In a few lines:
as §1

Assay [20] relates to Staphylococcus aureus. As to the kind of experiment: Antimicrobial activity against […] 29213 by broth microdilution method. A digest of the protocol:
as §1

The subject of assay [21] is Enterococcus faecalis. The experiment in a line: Antimicrobial activity against linezolid-resistant Enterococcus faecalis 411 harboring G2576U mutation in peptidyl transferase centre by broth microdilution method. In a few lines:
as §1

Assay [22] has as its system Enterococcus faecalis. As to the kind of experiment: Antimicrobial activity against linezolid-resistant Enterococcus faecalis 412 harboring G2576U mutation in peptidyl transferase centre by broth microdilution method. A digest of the protocol: as §1
For assay [23], the system named is Enterococcus faecalis. As to the kind of experiment: Antimicrobial activity against linezolid-resistant Enterococcus faecalis 1172 harboring G2576U mutation in peptidyl transferase centre by broth microdilution method. A digest of the protocol: as §1
Assay [24] relates to Enterococcus faecalis. The experiment in a line: Antimicrobial activity against linezolid-resistant Enterococcus faecalis 3124 harboring G2576U mutation in peptidyl transferase centre by broth microdilution method. A digest of the protocol:
as §1

For assay [25], the system named is Enterococcus faecalis. The experiment in a line: Antimicrobial activity against linezolid-resistant Enterococcus faecalis 3128 harboring G2576U mutation in peptidyl transferase centre by broth microdilution method. In a few lines: as §1

The structures appear in SMILES notation. In brackets after ≈: the same amount, converted by molar mass.

The MIC is the smallest concentration in the dilution series that meets the test's criterion for growth inhibition. Low values mean greater potency, high ones weaker potency. By MIC50 is commonly meant the lowest concentration that inhibits either 50% of growth or 50% of the strains tested, depending on the study. Read a low MIC50 as greater potency. A word on the MIC90: it is an inhibitory concentration at the 90% level, which refers to growth in some studies and to a panel of isolates in others. A lower MIC90 goes with higher susceptibility.

`CC(=O)NC[C@H]1CN(c2ccc(N3CCOCC3)c(F)c2)C(=O)O1` [LINEZOLID]: the MIC is 16 µg/mL (≈ 47.4 µM) against Staphylococcus aureus [1]; 32 µg/mL (≈ 94.9 µM) against Staphylococcus aureus [2]; 8 µg/mL (≈ 23.7 µM) against Staphylococcus aureus [3]; 64 µg/mL (≈ 190 µM) with Staphylococcus aureus [4]; 64 µg/mL (≈ 190 µM) against Staphylococcus aureus [5]; 64 µg/mL (≈ 190 µM) in the assay with Staphylococcus aureus [6]. For the same compound, the MIC with Staphylococcus aureus [7] is 32 µg/mL (≈ 94.9 µM); against Staphylococcus aureus [8], 16 µg/mL (≈ 47.4 µM); with Staphylococcus aureus [9], 8 µg/mL (≈ 23.7 µM); in the assay with Staphylococcus aureus [10], 32 µg/mL (≈ 94.9 µM); in the assay with Staphylococcus aureus [11], 32 µg/mL (≈ 94.9 µM); against Staphylococcus aureus [12], more than 32 µg/mL. Besides, the MIC is 32 µg/mL (≈ 94.9 µM) against Enterococcus faecalis [13]; 32 µg/mL (≈ 94.9 µM) in the assay on Enterococcus faecalis [14]; 16 µg/mL (≈ 47.4 µM) with Enterococcus faecium [15]; 16 µg/mL (≈ 47.4 µM) with Staphylococcus hominis; 16 µg/mL (≈ 47.4 µM) against Mammaliicoccus sciuri. Moreover, the MIC50 in the assay with Staphylococcus aureus [16] worked out at 2 µg/mL (≈ 5.93 µM); in [17], 32 µg/mL (≈ 94.9 µM); with Enterococcus faecalis [18], 32 µg/mL (≈ 94.9 µM); in the assay on Enterococcus faecium [19], 32 µg/mL (≈ 94.9 µM). Moreover, the MIC90 in the assay with Staphylococcus aureus [16] was 16 µg/mL (≈ 47.4 µM); in assay [17] it was more than 128 µg/mL; against Enterococcus faecalis [18], 32 µg/mL (≈ 94.9 µM); against Enterococcus faecium [19], 64 µg/mL (≈ 190 µM).
With `Cc1onc(-c2ccccc2)c1C(=O)N[C@@H]1C(=O)N2[C@@H]1SC(C)(C)[C@@H]2C(=O)O` [OXACILLIN], the MIC in the assay on Staphylococcus aureus [1] is more than 32 µg/mL; in the assay with Staphylococcus aureus [2], 32 µg/mL (≈ 79.7 µM); against Staphylococcus aureus [3] it was 32 µg/mL (≈ 79.7 µM); with Staphylococcus aureus [8], more than 32 µg/mL; in the assay on Staphylococcus aureus [9], more than 2 µg/mL; with Staphylococcus aureus [10], more than 2 µg/mL. Also, the MIC against Staphylococcus aureus [20] is 0.12 µg/mL (≈ 0.299 µM); against Staphylococcus aureus [11] it was 0.12 µg/mL (≈ 0.299 µM); in the assay with Staphylococcus aureus [12], less than 0.03 µg/mL; in the assay on Enterococcus faecalis [21] it was more than 32 µg/mL; in the assay with Enterococcus faecalis [22] it was 16 µg/mL (≈ 39.9 µM); against Enterococcus faecalis [13], more than 32 µg/mL. The MIC against Enterococcus faecalis [14] was 16 µg/mL (≈ 39.9 µM); with Enterococcus faecalis [23] it was 32 µg/mL (≈ 79.7 µM); against Enterococcus faecalis [24], 8 µg/mL (≈ 19.9 µM); against Enterococcus faecalis [25] it was 2 µg/mL (≈ 4.98 µM); against Enterococcus faecium [15] it was more than 32 µg/mL.
In the case of `CC1(C)S[C@@H]2[C@H](NC(=O)Cc3ccccc3)C(=O)N2[C@H]1C(=O)O` [PENICILLIN G], the MIC with Staphylococcus aureus [1] worked out at 16 µg/mL (≈ 47.8 µM); in the assay on Staphylococcus aureus [2], 32 µg/mL (≈ 95.7 µM); against Staphylococcus aureus [3], 16 µg/mL (≈ 47.8 µM); with Staphylococcus aureus [20] it was 1 µg/mL (≈ 2.99 µM); against Staphylococcus aureus [11], 1 µg/mL (≈ 2.99 µM); in the assay with Staphylococcus aureus [12] it was 0.25 µg/mL (≈ 0.748 µM). Besides, the MIC came out at 4 µg/mL (≈ 12 µM) with Enterococcus faecalis [21]; 2 µg/mL (≈ 5.98 µM) against Enterococcus faecalis [22]; 4 µg/mL (≈ 12 µM) against Enterococcus faecalis [13]; 1 µg/mL (≈ 2.99 µM) against Enterococcus faecalis [14]; 4 µg/mL (≈ 12 µM) against Enterococcus faecalis [23].
For `Cn1nnc(-c2ccc(-c3ccc(N4C[C@H](CO)OC4=O)cc3F)cn2)n1` [TEDIZOLID], the MIC in the assay with Staphylococcus aureus [1] is 2 µg/mL (≈ 5.4 µM); in the assay on Staphylococcus aureus [2] it was 4 µg/mL (≈ 10.8 µM); in the assay on Staphylococcus aureus [3] it was 1 µg/mL (≈ 2.7 µM); with Staphylococcus aureus [4], 4 µg/mL (≈ 10.8 µM); against Staphylococcus aureus [5], 8 µg/mL (≈ 21.6 µM); with Staphylococcus aureus [6], 4 µg/mL (≈ 10.8 µM). The MIC is 2 µg/mL (≈ 5.4 µM) in the assay on Staphylococcus aureus [7]; 1 µg/mL (≈ 2.7 µM) in the assay on Staphylococcus aureus [8]; 0.5 µg/mL (≈ 1.35 µM) in the assay with Staphylococcus aureus [9]; 1 µg/mL (≈ 2.7 µM) in the assay with Staphylococcus aureus [10]; 1 µg/mL (≈ 2.7 µM) against Staphylococcus aureus [20]; 8 µg/mL (≈ 21.6 µM) with Staphylococcus aureus [11]. The MIC stood at 16 µg/mL (≈ 43.2 µM) in the assay with Staphylococcus aureus [12]; 2 µg/mL (≈ 5.4 µM) in the assay on Enterococcus faecalis [21]; 2 µg/mL (≈ 5.4 µM) in the assay with Enterococcus faecalis [22]; 2 µg/mL (≈ 5.4 µM) against Enterococcus faecium [15]; 2 µg/mL (≈ 5.4 µM) in the assay with Staphylococcus hominis; 2 µg/mL (≈ 5.4 µM) in the assay on Mammaliicoccus sciuri. The MIC50 stood at 0.25 µg/mL (≈ 0.675 µM) against Staphylococcus aureus [16], 4 µg/mL (≈ 10.8 µM) in [17], 4 µg/mL (≈ 10.8 µM) in the assay with Enterococcus faecalis [18] and 2 µg/mL (≈ 5.4 µM) with Enterococcus faecium [19]. Further, the MIC90 against Staphylococcus aureus [16] turned out to be 2 µg/mL (≈ 5.4 µM); in [17], 8 µg/mL (≈ 21.6 µM); against Enterococcus faecalis [18] it was 4 µg/mL (≈ 10.8 µM); against Enterococcus faecium [19] it was 4 µg/mL (≈ 10.8 µM).
As to `CN[C@H](CC(C)C)C(=O)N[C@H]1C(=O)N[C@@H](CC(N)=O)C(=O)N[C@H]2C(=O)N[C@H]3C(=O)N[C@H](C(=O)N[C@H](C(=O)O)c4cc(O)cc(O)c4-c4cc3ccc4O)[C@H](O)c3ccc(c(Cl)c3)Oc3cc2cc(c3O[C@@H]2O[C@H](CO)[C@@H](O)[C@H](O)[C@H]2O[C@H]2C[C@](C)(N)[C@H](O)[C@H](C)O2)Oc2ccc(cc2Cl)[C@H]1O` [VANCOMYCIN], the MIC against Enterococcus faecalis [21] is 1 µg/mL (≈ 0.69 µM); in the assay on Enterococcus faecalis [22], 1 µg/mL (≈ 0.69 µM); against Enterococcus faecalis [13], 1 µg/mL (≈ 0.69 µM); against Enterococcus faecalis [14] it was 32 µg/mL (≈ 22.1 µM); with Enterococcus faecalis [23], more than 32 µg/mL; in the assay on Enterococcus faecalis [24], more than 32 µg/mL. For the same compound, the MIC in the assay on Enterococcus faecalis [25] and in the assay on Enterococcus faecium [15] was more than 32 µg/mL throughout.

(Values after ChEMBL document CHEMBL1275567, “In vitro activity of TR-700, the antibacterial moiety of the prodrug TR-701, against linezolid-resistant strains” (2008).)
